Compound activity: PubChem, several laboratories
Most compounds without a hit are left out; they make up all but 2% or so of the library.
Bfl-1 A1 inh = inhibitors of the anti-apoptotic protein A1, read as caspase activation. MEF A1-2A-BIM cells, Caspase-Glo 3/7 luminescence, 3 h; percent of clofoctol response, vehicle zero. caspase activation, % (no concentration beside the values). hit rate 0.066% among 330,000. AID 2462;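 active means over half of replicate activation scores above 10%, or exactly half above 10 with the replicate mean above 10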
MC4R barr agon = activates human MC4R beta-arrestin recruitment | U2OS MC4R beta-arrestin complementation, luminescence; percent of melanotan II response, DMSO zero | activation, % at 8.9 µM | hit rate 0.98% among 360,000 | AID 540308;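 active means activation above a per-plate cutoff, the mean activation of sample wells on that plate plus 3 SD, cut at about 8% in these data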
CHOP UPR activ = activators of apoptotic arm of unfolded protein response (CHOP). activation, % at 10 µM. AID 449763. CHO-CHOP luciferase reporter, UPR activation, luminescence; percent of tunicamycin response over DMSO baseline. hit rate 0.34% among 330,000;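 active means at 10 µM dose, activation of 40% or more, normalized to positive control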;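 further: 100% = tunicamycin at 10 µg/mL and 0% = DMSO alone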
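Assay system: CHO cells with stable CHOP pathway luciferase reporter; Buffer or medium: F12 plus 10% serum; Times: 16-18 h cell attachment, then 6 h compound exposure, 37 °C; Signal: luciferase luminescence; Read-out basis: percent activation relative to tunicamycin control; Control set: tunicamycin high control, DMSO low control.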
MC4R antag cAMP = human MC4R antagonism in cAMP assay; hit rate 0.48% among 360,000; MC4R-expressing cells, MTII-stimulated cAMP, LANCE TR-FRET; AID 540295; P32245; inhibition, % at 6.5 µM;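 active means inhibition above its plate's cutoff, the mean of tested wells on that plate plus 3 SD, cut at about 29% in these data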;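 further: 0% = Melanotan II alone and 100% = Melanotan II plus saturating MCL0020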
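system = U2OS cells with stable human MC4R expression | also added = Melanotan II challenge after compound preincubation | dosing = one concentration, 6.5 µM nominal | incubation = compound 30 min, challenge 1 h, detection 1 h | measured by = TR-FRET with Eu-cAMP and labeled anti-cAMP, 671 nm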
UPR XBP1 act = adaptive UPR (XBP1) activation. CHO-XBP1 luciferase reporter, IRE1-XBP1 UPR activation, luminescence; percent of tunicamycin response, DMSO as zero. activation, % at 20 µM. hit rate 0.33% among 330,000. AID 463104;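 active means versus positive control, 20 µM dose yields 30% or more activation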;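 further: 100% = tunicamycin at 10 µg/mL and 0% = DMSO only wells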
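Assay system: CHO-XBP1 luciferase reporter cells; Schedule: 6 h treatment, 37 °C; Detection: glow luminescence from Steady-Glo reagent; Benchmarks: high control tunicamycin 10 µg/mL final, low control DMSO vehicle only.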
MC4R barr conf = human MC4R beta-arrestin agonism confirmation | shares compounds with MC4R barr agon | activation, % at 8.9 µM | hit rate 31% among 2,400 | U2OS MC4R beta-arrestin recruitment, luminescence; scaled DMSO 0%, Melanotan II 100%;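 active means mean activation across replicates above the hit cutoff set in the earlier primary screen, cut at about 8% in these data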
MOR-DOR barr ag = activates mu-delta opioid heterodimer, MC4R agonist counter-screen. shares compounds with MC4R barr agon. U2OS PathHunter beta-arrestin, beta-gal luminescence; percent of deltorphin B response, DMSO zero. activation, % at 9.2 µM. hit rate 5.8% among 2,400. AID 602194;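 active means mean activation across replicates exceeds the hit threshold derived in the earlier primary screen, cut at about 18% in these data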;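 further: 100% = deltorphin B at 0.9 µM final and 0% = DMSO alone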
Starred values were filed as active, the others as inactive; nt = no result shown; ! = repeats disagree.

SMILES	Bfl-1 A1 inh	MC4R barr agon	CHOP UPR activ	MC4R antag cAMP	UPR XBP1 act	MC4R barr conf	MOR-DOR barr ag
CCOc1ccc(CNC(=O)CCc2cn(Cc3ccccc3)c3ccccc23)cc1	nt	13.2*	-0.7	4.3	-2.5	10.0*	7.5
N/C(=N\c1nc(CSc2nc3ccccc3s2)cc(=O)[nH]1)Nc1ccc(F)cc1	1.6	11.7*	2.0	1.6	18.8	1.4	3.4
Cn1nc(C(C)(C)C)cc1C(=O)N1CCCCC1c1cc(C(=O)NCc2cccnc2)no1 (centres undefined)	nt	1.2	nt	0.0	nt	nt	nt
CCOC(=O)c1c(NC(=O)COC(=O)c2nc(Cl)ccc2Cl)sc(C(=O)N(C)C)c1C	1.0	-0.7	-1.5	1.4	-4.5	nt	nt
Cc1ccc(C(=O)Nc2ncc(Cc3ccc(SC(F)F)cc3)s2)cc1	1.2	17.5*	-0.7	-16.9	8.5	9.0*	4.3
CCCCCCN1C[C@H](O)[C@@H](n2cc(C3CC3)nn2)C[C@@H]1c1ccccc1	nt	1.2	nt	-1.1	nt	nt	nt
FC(F)(F)c1cccnc1Oc1ccc(C2=NCCS2)cc1	0.4	41.8*	4.0	2.5	0.6	24.2*	7.2
O=C1NC[C@@H](Cc2cccc3ccccc23)N(CCc2cc(C(F)(F)F)cc(C(F)(F)F)c2)C1=O	-0.5	11.3*	-2.7	-1.4	-0.6	9.8*	3.3
OC1(c2cccc(C(F)(F)F)c2)CCN(c2ncnc3c2[nH]c2ccccc23)CC1	-1.0	10.9*	2.8	6.3	1.6	2.4	4.5
Clc1ccccc1/C=N/NC1=Nc2cccc3cccc1c23	-2.4	18.3*	7.6	-19.0	15.1	25.2*	7.8
COc1ccc(-c2nnn(CC(=O)NCc3ccc4c(c3)OCO4)n2)cc1OC	-0.1	-4.8	-0.8	7.6	0.3	nt	nt
CC(C)OC(=O)c1c(NC(=O)Cn2cnc([N+](=O)[O-])n2)sc2c1CCCC2	-0.6	9.9*	0.5	11.3	-1.6	0.2	4.5
CCOc1ccc(-c2cncc3nccn23)cc1	nt	-1.7	nt	-8.7	nt	nt	nt
CC(C)[C@H](NC(=O)[C@@H]1Cc2c([nH]c3ccccc23)C2c3ccccc3C(=O)N21)C(=O)N1CCC[C@H]1C(=O)O (some centres undefined)	nt	0.6	nt	21.8	nt	nt	nt
CCCc1cc(-c2[nH]ncc2-c2ccc3c(c2)OCCCO3)c(O)cc1O	-0.6	11.7*	-0.3	10.0	-0.6	10.9*	17.9
C=CCn1c(SCC(=O)Nc2ncc(Cc3ccc(C)c(Cl)c3)s2)nnc1-c1ccncc1	-0.4	30.5*	-1.5	4.1	1.9	15.7*	3.0
COc1cc2ccc(C=O)cc2cc1OC	nt	-2.3	nt	0.1	nt	nt	nt
CCOC(=O)Nc1ccc2c(c1)C(=NNC(=S)NC)c1ccccc1-2	nt	-3.4	nt	13.5	nt	nt	nt
O=C(COC(=O)c1cc2ccccc2cc1O)Nc1ccccc1F	-2.1	12.9*	-0.5	1.3	-1.8	1.7	3.4
O=C(NCCc1ccc(Cl)cc1)c1cc(-c2ccccn2)nc2ccccc12	1.0	10.5*	1.8	16.3	-5.1	5.4	5.1
C#CCn1c(=NC(=O)c2ccco2)sc2cccc(Cl)c21	0.6	33.2*	1.7	-7.8	6.5	5.0	11.0
N#CC(C#N)=C1C=CC=CN1/C(=C\c1ccco1)C(=O)c1ccc(Br)cc1	0.7	-3.8	nt	27.8	nt	nt	nt
Cc1cccc(NC(=O)CSc2nc(COc3ccccc3)nc3ccccc23)c1C	0.0	20.4*	-2.5	6.9	-1.2	2.8	4.0
Cc1[nH]c2ccccc2c1C(=O)CSc1ccc(Cl)cc1	-0.6	11.7*	0.9	-11.3	-0.3	2.9	5.9
CCOc1ccc(C(=O)Nc2ccc(N3CCN(C)CC3)cc2)cc1Br	-0.6	-1.3	0.9	-9.3	4.3	nt	nt
O=C(CSc1ccc(Cl)cc1)NC(=O)c1ccccc1	-1.3	0.3	-0.5	2.5	0.2	nt	nt
CC(=O)c1sc(NC(=O)CCCOc2ccc(Cl)cc2)nc1C	-0.7	10.9*	-0.1	-5.8	-3.7	2.1	1.9
